Results published in ChEMBL document CHEMBL1125797, “Synthesis, characterization and myocardial uptake of cationic bis(arene)technetium(I) complexes” (J Med Chem, 1991).

What was measured:
Rattus norvegicus [1] = test: Biodistribution of compound in rat liver at 5 min after intravenous administration; type: ADME, organism-based; conditions: in vivo
In short: (§1)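 Rats received the 99mTc complex in normal saline (~12.5 μCi/mL) by lateral tail vein injection at ~25 μCi/kg and were killed by cervical dislocation at the stated time. Tissues were washed with saline, blotted, weighed and γ-counted to give percent injected dose/g. Time-course values are averages of male and female rats.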

Rattus norvegicus [2] = test: Biodistribution of compound in rat liver at 90 min after intravenous administration; type: ADME, organism-based; conditions: in vivo, 1.5 h; in short: as §1
Rattus norvegicus [3] = test: Biodistribution of compound in rat lungs at 1440 min after intravenous administration; type: ADME, organism-based, Lung; conditions: in vivo, 24 h; in short: as §1
Rattus norvegicus [4] = test: Biodistribution of compound in rat lungs at 180 min after intravenous administration; type: ADME, organism-based, Lung; conditions: in vivo, 3 h; in short: as §1
Rattus norvegicus [5] = test: Biodistribution of compound in rat lungs at 360 min after intravenous administration; type: ADME, organism-based, Lung; conditions: in vivo, 6 h; in short: as §1
Rattus norvegicus [6] = test: Biodistribution of compound in rat lungs at 45 min after intravenous administration; type: ADME, organism-based, Lung; conditions: in vivo, 0.75 h; in short: as §1
Rattus norvegicus [7] = test: Biodistribution of compound in rat lungs at 5 min after intravenous administration; type: ADME, organism-based, Lung; conditions: in vivo; in short: as §1
Rattus norvegicus [8] = test: Biodistribution of compound in rat lungs at 90 min after intravenous administration; type: ADME, organism-based, Lung; conditions: in vivo, 1.5 h; in short: as §1
Rattus norvegicus [9] = test: Biodistribution of compound in rat muscle at 1440 min after intravenous administration; type: ADME, organism-based, Muscle tissue; conditions: in vivo, 24 h; in short: as §1
Rattus norvegicus [10] = test: Biodistribution of compound in rat muscle at 180 min after intravenous administration; type: ADME, organism-based, Muscle tissue; conditions: in vivo, 3 h; in short: as §1
Rattus norvegicus [11] = test: Biodistribution of compound in rat muscle at 360 min after intravenous administration; type: ADME, organism-based, Muscle tissue; conditions: in vivo, 6 h; in short: as §1
Rattus norvegicus [12] = test: Biodistribution of compound in rat muscle at 45 min after intravenous administration; type: ADME, organism-based, Muscle tissue; conditions: in vivo, 0.75 h; in short: as §1
Rattus norvegicus [13] = test: Biodistribution of compound in rat muscle at 5 min after intravenous administration; type: ADME, organism-based, Muscle tissue; conditions: in vivo; in short: as §1
Rattus norvegicus [14] = test: Biodistribution of compound in rat muscle at 90 min after intravenous administration; type: ADME, organism-based, Muscle tissue; conditions: in vivo, 1.5 h; in short: as §1
Rattus norvegicus [15] = test: Biodistribution of compound in rat bone at 1440 min after intravenous administration; type: ADME, organism-based, Bone element; conditions: in vivo, 24 h
In short: (§2)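 Time course in Sprague-Dawley rats after lateral tail-vein injection of the 99mTc complex in normal saline (~12.5 μCi/mL) at ~25 μCi/kg. Tissues were sampled at the stated times, washed with saline, blotted, weighed and γ-counted to give percent injected dose per g. Values are averages of male and female rats.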

Rattus norvegicus [16] = test: Biodistribution of compound in rat bone at 180 min after intravenous administration; type: ADME, organism-based, Bone element; conditions: in vivo, 3 h; in short: as §2
Rattus norvegicus [17] = test: Biodistribution of compound in rat bone at 45 min after intravenous administration; type: ADME, organism-based, Bone element; conditions: in vivo, 0.75 h; in short: as §2
Rattus norvegicus [18] = test: Biodistribution of compound in rat bone at 5 min after intravenous administration; type: ADME, organism-based, Bone element; conditions: in vivo; in short: as §2
Rattus norvegicus [19] = test: Biodistribution of compound in rat bone at 90 min after intravenous administration; type: ADME, organism-based, Bone element; conditions: in vivo, 1.5 h; in short: as §2
Rattus norvegicus [20] = test: Biodistribution of compound in rat bone marrow at 1440 min after intravenous administration; type: ADME, organism-based; conditions: in vivo, 24 h; in short: as §2
Rattus norvegicus [21] = test: Biodistribution of compound in rat bone marrow at 180 min after intravenous administration; type: ADME, organism-based; conditions: in vivo, 3 h; in short: as §2
Rattus norvegicus [22] = test: Biodistribution of compound in rat bone marrow at 360 min after intravenous administration; type: ADME, organism-based; conditions: in vivo, 6 h; in short: as §2
Rattus norvegicus [23] = test: Biodistribution of compound in rat bone marrow at 45 min after intravenous administration; type: ADME, organism-based; conditions: in vivo, 0.75 h; in short: as §2
Rattus norvegicus [24] = test: Biodistribution of compound in rat bone marrow at 90 min after intravenous administration; type: ADME, organism-based; conditions: in vivo, 1.5 h; in short: as §2
Rattus norvegicus [25] = test: Biodistribution of compound in rat bone marrow at 5 min after intravenous administration; type: ADME, organism-based; conditions: in vivo; in short: as §2
Rattus norvegicus [26] = test: Biodistribution of compound in rat brain after 5 min of administration; type: ADME, organism-based; conditions: in vivo
Rattus norvegicus [27] = test: Biodistribution of compound in rat eye at 1440 min after intravenous administration; type: ADME, organism-based; conditions: in vivo, 24 h; in short: as §2
Rattus norvegicus [28] = test: Biodistribution of compound in rat eye at 180 min after intravenous administration; type: ADME, organism-based; conditions: in vivo, 3 h; in short: as §2
Rattus norvegicus [29] = test: Biodistribution of compound in rat eye at 360 min after intravenous administration; type: ADME, organism-based; conditions: in vivo, 6 h; in short: as §2
Rattus norvegicus [30] = test: Biodistribution of compound in rat eye at 45 min after intravenous administration; type: ADME, organism-based; conditions: in vivo, 0.75 h; in short: as §2
Rattus norvegicus [31] = test: Biodistribution of compound in rat eye at 5 min after intravenous administration; type: ADME, organism-based; conditions: in vivo; in short: as §2
Rattus norvegicus [32] = test: Biodistribution of compound in rat eye at 90 min after intravenous administration; type: ADME, organism-based; conditions: in vivo, 1.5 h; in short: as §2
Rattus norvegicus [33] = test: Biodistribution of compound in rat feces at 1440 min after intravenous administration; type: ADME, organism-based; conditions: in vivo, 24 h
Rattus norvegicus [34] = test: Biodistribution of compound in rat feces at 360 min after intravenous administration; type: ADME, organism-based; conditions: in vivo, 6 h
Rattus norvegicus [35] = test: Biodistribution of compound in rat liver at 45 min after intravenous administration; type: ADME, organism-based; conditions: in vivo, 0.75 h; in short: as §1
Rattus norvegicus [36] = test: Biodistribution of compound in rat blood at 45 min after intravenous administration; type: ADME, organism-based; conditions: in vivo, 0.75 h; in short: as §2
Rattus norvegicus [37] = test: Biodistribution of compound in rat bone at 360 min after intravenous administration; type: ADME, organism-based, Bone element; conditions: in vivo, 6 h; in short: as §2

## Bis(1,3,5-trimethylbenzene)technetium
Rattus norvegicus [1]
  Dose/g: 10.4 % dose/organ
Rattus norvegicus [2]
  Dose/g: 3.6 % dose/organ
Rattus norvegicus [3]
  Dose/g: 0.2 % dose/organ
Rattus norvegicus [4]
  Dose/g: 0.48 % dose/organ
Rattus norvegicus [5]
  Dose/g: 0.34 % dose/organ
Rattus norvegicus [6]
  Dose/g: 0.86 % dose/organ
Rattus norvegicus [7]
  Dose/g: 1.15 % dose/organ
Rattus norvegicus [8]
  Dose/g: 0.6 % dose/organ
Rattus norvegicus [9]
  Dose/g: 25 % dose/organ
Rattus norvegicus [10]
  Dose/g: 30 % dose/organ
Rattus norvegicus [11]
  Dose/g: 29 % dose/organ
Rattus norvegicus [12]
  Dose/g: 26 % dose/organ
Rattus norvegicus [13]
  Dose/g: 30 % dose/organ
Rattus norvegicus [14]
  Dose/g: 25 % dose/organ
Rattus norvegicus [15]
  Dose/g: 0.8 % dose/organ
Rattus norvegicus [16]
  Dose/g: 1.5 % dose/organ
Rattus norvegicus [17]
  Dose/g: 1.8 % dose/organ
Rattus norvegicus [18]
  Dose/g: 3.5 % dose/organ
Rattus norvegicus [19]
  Dose/g: 1.4 % dose/organ
Rattus norvegicus [20]
  Dose/g: 0.02 % dose/organ
Rattus norvegicus [21]
  Dose/g: 0.13 % dose/organ
Rattus norvegicus [22]
  Dose/g: 0.09 % dose/organ
Rattus norvegicus [23]
  Dose/g: 0.36 % dose/organ
Rattus norvegicus [24]
  Dose/g: 0.13 % dose/organ
Rattus norvegicus [25]
  Dose/g: 0.37 % dose/organ
Rattus norvegicus [26]
  Dose/g: 0.1%
Rattus norvegicus [27]
  Dose/g: 0.01 % dose/organ
Rattus norvegicus [28]
  Dose/g: 0.016 % dose
Rattus norvegicus [29]
  Dose/g: 0.019 % dose
Rattus norvegicus [30]
  Dose/g: 0.028 % dose
Rattus norvegicus [31]
  Dose/g: 0.041 % dose
Rattus norvegicus [32]
  Dose/g: 0.044 % dose
Rattus norvegicus [33]
  Dose/g: 36.2 % dose
Rattus norvegicus [34]
  Dose/g: 0.4 % dose
Rattus norvegicus [35]
  Dose/g: 3.1 % dose
Rattus norvegicus [36]
  Dose/ml: 1.24 % dose
Rattus norvegicus [37]
  Dose/g: 1.3 % dose
